A selection: hits, their analogues and other compounds. The true share with any hit is near 2.1%.
CRFR2-BP ag: CRF-BP/CRF-R2 complex agonism; HEK293 CRF-R2/CRF-BP, calcium dye fluorescence (FLIPR); percent of saturating CRF peptide response; activation, % at 13.2 µM; hit rate 0.46% among 350,000; AID 588473;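 active = activation of at least 50%, plus an integration ratio under a set limit after plate pattern correction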;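 note: plate controls were neutral control wells without compound for no effect and CRF at EC100 for full effect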
IMP-1 inhibitor: inhibitors of Pseudomonas aeruginosa IMP-1 metallo-beta-lactamase; purified IMP-1, nitrocefin hydrolysis, epi-absorbance fluorescence; inhibition, % at 5.6 µM; hit rate 0.45% among 290,000; AID 1556;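 active = inhibition above the mean plus 3 SD of all compounds in the same screening run, cut at about 4.5% in these data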;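 note: 0% = IMP-1 with DMSO and 100% = DMSO wells lacking enzyme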
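System – purified recombinant IMP-1 beta-lactamase · Input – IMP-1 dispensed at 0.2 nM · Timing – 15 min preincubation plus 25 min reaction at 25 °C · Signal – Epi-absorbance fluorescence, 480 nm excitation, 530 nm emission · Measure – percent IMP-1 inhibition derived from blank-referenced optical density · Controls – Enzyme-plus-DMSO low control, enzyme-free DMSO high control · Replication – singlicate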
VIM-2 inh: blocks Pseudomonas aeruginosa VIM-2 metallo-beta-lactamase; purified VIM-2, nitrocefin hydrolysis, epi-absorbance fluorescence; inhibition, % at 5.6 µM; hit rate 0.89% among 290,000;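 active = inhibition above the mean of all tested compounds plus 3 SD, cutoff set per screening run, cut at about 7.5% in these data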;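 note: red hydrolysis product quenches plate fluorescence so inhibitors raise well fluorescence; 0% = enzyme with DMSO and 100% = DMSO without enzyme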
TRPN1 ag: activates the zebrafish TRPN1 channel; HEK293 zebrafish TRPN1-YFP, Fluo-8 calcium fluorescence; 100% = response to 87 µM carbachol; activation, % at 3 µM; hit rate 0.18% among 220,000; AID 1424;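 active = activation above its plate's cutoff, the mean activation of test wells on that plate plus 3 SD, cut at about 19% in these data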;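 note: 0% = DMSO alone and 100% = 87 µM carbachol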
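Control set: carbachol 87 µM as high control, DMSO as low control; system: HEK293 stable line with zebrafish TRPN1-YFP; read-out: % activation versus carbachol response; detection: intracellular calcium fluorescence with Fluo-8; doses: single test compound dose, 3 µM nominal, 0.3% DMSO; schedule: dye 1 h 37 °C plus 30 min RT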
CRFR2-BP antag: antagonists of CRF-binding protein/CRF-R2 receptor complex; HEK293 CRF-R2/CRF-BP, CRF-induced calcium fluorescence; inhibition, % at 11.8 µM; hit rate 0.59% among 350,000; AID 588475;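 active = inhibition of the ligand-induced calcium signal above about 50% at the single tested concentration, limit read from the data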
TRPML3 agonist: agonists of human TRPML3 channel; HEK293 TRPML3-YFP, Fluo-8 calcium fluorescence; 100% = the carbachol control signal; activation, % at 3 µM; hit rate 0.29% among 220,000; AID 1448;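 active = activation above its plate's cutoff, the mean activation of the plate's test wells plus 3 SD, cut at about 12% in these data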;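 note: 0% = DMSO only wells and 100% = carbachol wells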
Target sequence (Q8TDD5 whole entry, looked up): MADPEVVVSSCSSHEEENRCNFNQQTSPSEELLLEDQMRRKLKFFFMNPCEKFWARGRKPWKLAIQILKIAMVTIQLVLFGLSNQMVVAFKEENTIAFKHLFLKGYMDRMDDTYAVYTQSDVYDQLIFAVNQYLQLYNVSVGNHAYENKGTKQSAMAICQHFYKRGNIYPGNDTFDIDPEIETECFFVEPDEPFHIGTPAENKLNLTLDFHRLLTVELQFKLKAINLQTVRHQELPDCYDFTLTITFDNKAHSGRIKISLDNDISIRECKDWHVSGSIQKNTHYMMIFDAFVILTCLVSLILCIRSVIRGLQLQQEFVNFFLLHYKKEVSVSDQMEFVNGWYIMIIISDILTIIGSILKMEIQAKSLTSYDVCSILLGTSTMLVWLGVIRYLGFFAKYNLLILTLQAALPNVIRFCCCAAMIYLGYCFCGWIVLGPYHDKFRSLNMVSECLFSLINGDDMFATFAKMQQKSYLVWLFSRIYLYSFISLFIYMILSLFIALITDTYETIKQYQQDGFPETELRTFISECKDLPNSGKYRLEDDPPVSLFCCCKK
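Test system: TRPML3-YFP stable HEK293 cells. Doses: single point at 3 µM. Incubation: dye loading 1 h 37 °C then 30 min ambient, 125 s read. Signal: Fluo-8 calcium dye fluorescence, ex 470-495, em 515-575 nm. Measure: percent activation from peak-to-basal fluorescence ratio, scaled between DMSO and carbachol.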
* marks the source's active call; other numbers are inactive results; nt = no result shown.

SMILES | CRFR2-BP ag | IMP-1 inhibitor | VIM-2 inh | TRPN1 ag | CRFR2-BP antag | TRPML3 agonist
Cc1nn(C)c(C)c1NC(=O)c1cc2nc(-c3ccco3)cc(C(F)(F)F)n2n1 | -3 | -3 | -1 | 2 | 134* | 1
O=S(=O)(Nc1nc2ccccc2s1)c1ccc(Cl)s1 | 0 | 2 | 1 | -2 | 58* | 0
COc1ccc(-c2cccc(NS(=O)(=O)c3cccc([N+](=O)[O-])c3)c2)nn1 | 7 | nt | nt | nt | 58* | nt
O=C1/C(=C\c2ccco2)SC(=S)N1C1CCS(=O)(=O)C1 (centres undefined) | 0 | 7.3* | 2 | -1 | 11 | 0
C=C(C)CN(CC)C(=O)CCc1nnc(CCCc2ccccc2)o1 | -1 | -3 | -3 | 1 | 7 | 0
Cc1cc(NC(=O)CSc2nc(-c3ccccc3Cl)nc3c2c(=O)n(C)c(=O)n3C)no1 | 0 | -2 | -1 | 0 | -12 | 1
COn1c2c(c3c4no[n+]([O-])c4ccc31)CCCC2 | 2 | -2 | -1 | -1 | -2 | 0
CCOc1ccc(/C=C(\C#N)C(=O)NC2CC2)c(OCC)c1 | -6 | nt | nt | nt | 80* | nt
CC1CCCCC1NC(=O)c1cc(S(=O)(=O)N2CCCCC2)ccc1N1CCOCC1 (centres undefined) | -1 | nt | nt | nt | -5 | nt
CC(=O)c1ccc(S(=O)(=O)NCCC(=O)NC2CCN(Cc3ccccc3)CC2)cc1 | 0 | nt | nt | nt | 9 | nt
CC(=O)Nc1ccc(NC(=O)CS(=O)(=O)c2cn(CC(=O)N3CCCC3)c3ccccc23)cc1 | 0 | -1 | -2 | nt | -5 | nt
Cc1c(C)c2c(OCC(=O)NCc3cccnc3)cc3c(c2oc1=O)CCC(C)(C)O3 | -2 | -4 | 8.8* | nt | -5 | nt
Cc1cccc(NC(=O)COC(=O)c2nn(C)c(=O)c3ccccc23)c1C | -2 | nt | nt | nt | 4 | nt
C/C(CC(=O)Nc1ccc2c(c1)OCCO2)=N\NC(=O)COc1ccc(Cl)c(C)c1 | 0 | -4 | -3 | nt | -6 | nt
Cc1c(OCC(=O)OC(C)C)ccc2c3c(c(=O)oc12)CCC3 | -2 | -5 | 4 | 1 | 6 | 0
Cc1cc(C)cc(Oc2nc(C(F)(F)F)nc3ccccc23)c1 | 3 | -5 | -3 | -1 | 1 | 1
O=C(CSC1=NS(=O)(=O)c2ccccc2N1)Nc1cccc(F)c1 | -1 | nt | nt | nt | -3 | nt
CC1(C)CC[C@]2(C(=O)n3ccnc3)CC[C@]3(C)[C@H](C(=O)C=C4[C@@]5(C)C=C(C#N)C(=O)C(C)(C)[C@@H]5CC[C@]43C)[C@@H]2C1 | 122* | nt | nt | nt | -97 | nt
COc1ccc2cc(C)c3nnc(SCc4cccnc4)n3c2c1 | 1 | -2 | 8.9* | 0 | -11 | -2
O=C(Nc1cccc(S(=O)(=O)N2CCCCC2)c1)c1cc(=O)[nH]c2ccccc12 | -1 | nt | nt | nt | -6 | nt
CC1(C)CC(C)(c2ccc(O)cc2O)N(c2ccc3ccccc3c2)C(=S)N1 (centres undefined) | 1 | -3 | -1 | 0 | -23 | 1
COc1ccccc1C(=O)NC(=S)NNC(=O)c1sc2ccccc2c1Cl | 251* | -4 | -4 | 3 | -254 | 1
Cc1c(C)c2ccc(OCC(=O)N3CCN(c4ccccc4)CC3)cc2oc1=O | -3 | -2 | 3 | nt | -4 | nt
CC1CCCN(CCCNC(=O)c2cc3c(s2)-c2ccccc2OC3)C1 (centres undefined) | 1 | 1 | 0 | nt | 2 | nt
COc1ccc(OCC(O)CN2CCc3ccccc3C2)cc1 (centres undefined) | 0 | -3 | -1 | nt | 56* | nt
SMILES | CRFR2-BP ag | IMP-1 inhibitor | VIM-2 inh | TRPN1 ag | CRFR2-BP antag | TRPML3 agonist
CCc1nn(CC(=O)NCCN2CCN(C)CC2)c(=O)c2cc3c(OC)cccc3n12 | 1 | -2 | 12* | nt | 5 | nt
COc1ccccc1/C=C/C=C1\Oc2c(ccc(O)c2CN(C)C)C1=O | 41 | 9.1* | 2 | 9 | -33 | 7
Cn1c(N)c(C(=O)COC(=O)C2Cc3ccccc3CN2S(C)(=O)=O)c(=O)n(C)c1=O (centres undefined) | -1 | nt | nt | nt | -3 | nt
COC(=O)Cc1[nH]c(=S)[nH]c1C(=O)OC | 0 | -2 | -3 | 0 | 0 | 0
COC(=O)C1=C/C=C\CN(C(c2ccccc2)c2ccccc2)/C=C\1C(=O)OC | 1 | nt | nt | nt | 52* | nt
O=C(CSc1nncs1)NCCCc1ccccc1 | -1 | -2 | 0 | 1 | 5 | 0
CCOC(=O)C(NC(=O)CC(C)C)(Nc1sc(C)c(CC)c1C#N)C(F)(F)F (centres undefined) | 2 | -2 | -5 | -2 | 51* | -1
Cn1c(N)c(C(=O)COC(=O)c2ccnc3ccccc23)c(=O)n(C)c1=O | -3 | -5 | 9.7* | 0 | -6 | 0
CC(=O)N1CCN(CC(=O)Nc2ccccc2Sc2ccc(Cl)cc2)CC1 | -1 | -1 | -5 | 4 | -3 | 1
Cc1ccccc1NCc1nnc2n1CCCCC2 | 1 | -5 | -3 | 2 | -5 | 1
CCOCCCNc1nc2c(C)cccn2c(=O)c1/C=C1\SC(=S)N(CC(C)C)C1=O | 170* | -3 | 0 | 0 | -358 | 1
CCN1C(Nc2ccccc2)=NC[C@@H]1CC(C)C | 1 | -1 | 2 | nt | -3 | nt
COc1cccc(CNC(=O)C2CCC(=O)N(CC3CCCCC3)C2)c1OC (centres undefined) | 3 | -6 | -2 | nt | 92* | nt
CCCCCCNC(=O)C(C#N)c1nc2ccccc2nc1N1CCCC1 (centres undefined) | 182* | -2 | -3 | -2 | -137 | 0
C[C@@H]1CN([C@@H](C)CO)C(=O)c2cc(Br)cnc2O[C@@H]1CN(C)S(C)(=O)=O | 5 | nt | nt | nt | -10 | nt
Cc1ccc2oc(=O)c3cc(C(=O)NCCCN4CC(C)CC(C)C4)sc3c2c1 (centres undefined) | -1 | -2 | 10* | nt | -15 | nt
Cc1ccc(S(=O)(=O)Nc2cc(=O)[nH]c(SCC(=O)Nc3cccc(C(F)(F)F)c3)n2)cc1 | -1 | -1 | -2 | nt | 110* | nt
c1ccc(-c2cncnc2)cc1 | 0 | nt | nt | nt | -2 | nt
O=C1CSC(=S)N1Cc1ccccc1 | -2 | nt | nt | nt | 0 | nt
CCc1ccccc1NCC(=O)Nc1ccc(Cl)c(C(F)(F)F)c1 | -1 | -3 | -3 | 0 | 2 | 1
Cc1nc2sc3c(=O)[nH]nnc3c2c(C)c1Br | 5 | 0 | 11* | nt | 0 | nt
Cc1ccc(CSC(Nc2ccc(F)cc2)=C(C#N)C#N)cc1 | 51* | 0 | -5 | 25* | 72* | 15*

Assay outcomes (PubChem)
